The source of these data is ChEMBL document CHEMBL1128328, “Identification of efficient pentapeptide substrates for the tyrosine kinase pp60c-src” (J Med Chem, 1995).

Data set [1] relates to CC[C@H](C)[C@H](NC(=O)[C@H](C)NC(=O)[C@H](CC(=O)O)NC(=O)[C@H](CCC(=O)O)NC(C)=O)C(=O)N[C@@H](Cc1ccc(O)cc1)C(N)=O. The data set can be described thus: (§1) Michaelis-Menten (Km) constant for peptide phosphorylation by pp60src. The essentials:
(§2)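 Same pp60c-src reaction (pH 7.1 MOPS, 200 µM [γ-32P]ATP, 20 µM ADP, 30 min, 30 °C, PEI-cellulose/Cerenkov readout). Two peptide levels, near and ~10× estimated Km (200 µM/2 mM, 25/300 µM, or 50 µM/1 mM depending on peptide). Initial velocities in 4–6 repeats per level, minus zero-time blank. Apparent values from Cornish-Bowden direct linear plot.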

For data set [2], the system named is CC[C@H](C)[C@H](NC(=O)[C@H](CCC(=O)O)NC(=O)[C@H](CCC(=O)O)NC(=O)[C@H](CCC(=O)O)NC(=O)[C@H](C)N)C(=O)N[C@@H](Cc1ccc(O)cc1)C(=O)NCC(=O)N[C@@H](CCC(=O)O)C(=O)N[C@@H](Cc1ccccc1)C(=O)N[C@@H](CCC(=O)O)C(=O)N[C@@H](C)C(=O)N[C@@H](CCCCN)C(=O)N[C@@H](CCCCN)C(=O)N[C@@H](CCCCN)C(=O)N[C@@H](CCCCN)C(=O)O. The data set is described as §1. In short, it runs like this: as §2

Data set [3] has as its system CC[C@H](C)[C@H](NC(C)=O)C(=O)N[C@@H](Cc1ccc(O)cc1)C(=O)NCC(=O)N[C@@H](CCC(=O)O)C(=O)N[C@@H](Cc1ccccc1)C(N)=O. The description is as §1. In short, it runs like this:
as §2

The subject of data set [4] is CC[C@H](C)[C@H](NC(=O)[C@H](C)NC(=O)[C@H](CC(=O)O)NC(=O)[C@H](CCC(=O)O)NC(C)=O)C(=O)N[C@@H](Cc1ccc(O)cc1)C(N)=O. The data set can be described thus: (§3) Maximum enzyme velocity(Vmax) of peptide phosphorylation by pp60src. The essentials:
as §2

Data set [5] concerns CC[C@H](C)[C@H](NC(=O)[C@H](CCC(=O)O)NC(=O)[C@H](CCC(=O)O)NC(=O)[C@H](CCC(=O)O)NC(=O)[C@H](C)N)C(=O)N[C@@H](Cc1ccc(O)cc1)C(=O)NCC(=O)N[C@@H](CCC(=O)O)C(=O)N[C@@H](Cc1ccccc1)C(=O)N[C@@H](CCC(=O)O)C(=O)N[C@@H](C)C(=O)N[C@@H](CCCCN)C(=O)N[C@@H](CCCCN)C(=O)N[C@@H](CCCCN)C(=O)N[C@@H](CCCCN)C(=O)O. Described as §3. The essentials: as §2
Data set [6] deals with CC[C@H](C)[C@H](NC(C)=O)C(=O)N[C@@H](Cc1ccc(O)cc1)C(=O)NCC(=O)N[C@@H](CCC(=O)O)C(=O)N[C@@H](Cc1ccccc1)C(N)=O. Described as §3. In short, it runs like this: as §2
In data set [7] the target is Proto-oncogene tyrosine-protein kinase Src (Homo sapiens) (UniProt P12931). The data set can be described thus: Incorporation of 32P into phosphopeptide product (3 mM) in pp60c-src phosphorylation assay. The essentials: (§4)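 Human pp60c-src (baculovirus/SF9 recombinant, partially purified), 10 units in 40 µL; 138 mM MOPS pH 7.1, 0.64 mM MgCl2 (calculated free Mg2+ 0.44 mM), BSA 0.37 mg/mL, 200 µM [γ-32P]ATP, 20 µM ADP; peptide at 1 or 3 mM final; 30 min, 30 °C; acid molybdate quench; PEI-cellulose column, 1 M LiCl elution, Cerenkov counting; triplicate, no-peptide blank subtracted.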

For data set [8] the target is unchanged. The data set can be described thus: Incorporation of 32P into phosphopeptide product (1 mM) in pp60c-src phosphorylation assay. The essentials: as §4

For the compound “Proto-oncogene tyrosine-protein kinase Src (Homo sapiens) (from UniProt P12931)”, the figures for the Km in data set [1], in data set [2] and in data set [3] were 880 µM, 100 µM and 368 µM, respectively. In addition, the Vmax (usually the rate approached at saturating substrate) in data set [4] was 1.86 µM/min/mg; in data set [5], 3.06 µM/min/mg; in data set [6] it was 1.02 µM/min/mg.
Turning to Ac-DAEYA-NH2, the CPM x1000 in data set [7] was determined as 23.4.
Same read-out and setting: the figure for Ac-GEGTYGV-NH2 is 120; for H-RRLIEDAEYAARG-OH it is 80.3.
Regarding Ac-EGTYG-NH2, the figures for the CPM x1000 in data set [8] and in data set [7] were 63.5 and 89.5, respectively.
As to Ac-EDAEYA-NH2, the CPM x1000 in data set [7] is 28.5.
For Ac-EDAIY-NH2, in data set [8], the CPM x1000 came out at 403.
On the same count and under the same terms, next, `CC[C@H](C)[C@H](NC(=O)[C@H](CCC(=O)O)NC(=O)[C@H](CCC(=O)O)NC(=O)[C@H](CCC(=O)O)NC(=O)[C@H](C)N)C(=O)N[C@@H](Cc1ccc(O)cc1)C(=O)NCC(=O)N[C@@H](CCC(=O)O)C(=O)N[C@@H](Cc1ccccc1)C(=O)N[C@@H](CCC(=O)O)C(=O)N[C@@H](C)C(=O)N[C@@H](CCCCN)C(=O)N[C@@H](CCCCN)C(=O)N[C@@H](CCCCN)C(=O)N[C@@H](CCCCN)C(=O)O`: 702.
Still for that read-out and setting: the figure for Ac-IYGEF-NH2 is 497.
